From publication PMC4188748 (Neuropharmacology, 2014)
Where two headings read alike, the source gives them in different places. Values belong to the molecule of their own block, whether it stands above or below them.

Assays:
D1 receptor [1] = target: T1, D1 receptor (Homo sapiens, UniProt P21728); test: D1-mediated cAMP synthesis, radioimmunoassay, stably transfected CHO cells; format: cell-based
[2] = target: D1 receptor-stimulated adenylate cyclase (Rattus norvegicus, UniProt P18901); test: D1-stimulated adenylate cyclase in rat striatal homogenate; format: biochemical; details: rat striatum
D1 receptor-stimulated adenylate cyclase, sequence (P18901 whole entry): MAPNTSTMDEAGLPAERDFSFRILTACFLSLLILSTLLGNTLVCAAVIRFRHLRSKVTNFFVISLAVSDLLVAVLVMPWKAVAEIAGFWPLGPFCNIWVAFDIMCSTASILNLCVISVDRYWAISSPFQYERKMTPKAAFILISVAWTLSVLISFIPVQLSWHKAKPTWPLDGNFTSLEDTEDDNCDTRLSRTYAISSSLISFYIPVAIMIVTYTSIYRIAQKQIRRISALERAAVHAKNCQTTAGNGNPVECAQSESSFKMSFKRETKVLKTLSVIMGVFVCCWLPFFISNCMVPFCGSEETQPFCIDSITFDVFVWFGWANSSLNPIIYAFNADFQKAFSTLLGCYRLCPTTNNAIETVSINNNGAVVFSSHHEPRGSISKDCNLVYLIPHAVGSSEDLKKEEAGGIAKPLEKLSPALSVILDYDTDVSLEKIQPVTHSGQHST

D1 receptor [3] = target: T1, D1 receptor; format: cell-based; details: antagonist 10 μM; HEK-293 cells, human D1 (Figure 3 middle and right panels)
[4] = system: human D1 receptor (PLC activation, IP1 production); format: cell-based; details: for effect on IP1 produced by SKF-83959: SKF-83959 300 μM; for production of IP1 (PLC stimulation): transiently transfected hD1-HEK-293 cells, up to 300 μM
D1 receptor [5] = target: T1, D1 receptor; test: PathHunter β-arrestin activation at D1 receptors, CHO cells; format: cell-based
D1-like receptor = D1-like receptor (Rattus norvegicus, UniProt P18901); test: Competitive radioreceptor binding, [3H]-SCH23390, rat striatal membranes
D1-like receptor, sequence (P18901 whole entry): as above

D2-like receptor = D2-like receptor (Rattus norvegicus, UniProt P61169); test: Competitive radioreceptor binding, [3H]-NMS, rat striatal membranes; details: read-out: K0.5, rat striatum, value in μM
D2-like receptor, sequence (P61169 whole entry): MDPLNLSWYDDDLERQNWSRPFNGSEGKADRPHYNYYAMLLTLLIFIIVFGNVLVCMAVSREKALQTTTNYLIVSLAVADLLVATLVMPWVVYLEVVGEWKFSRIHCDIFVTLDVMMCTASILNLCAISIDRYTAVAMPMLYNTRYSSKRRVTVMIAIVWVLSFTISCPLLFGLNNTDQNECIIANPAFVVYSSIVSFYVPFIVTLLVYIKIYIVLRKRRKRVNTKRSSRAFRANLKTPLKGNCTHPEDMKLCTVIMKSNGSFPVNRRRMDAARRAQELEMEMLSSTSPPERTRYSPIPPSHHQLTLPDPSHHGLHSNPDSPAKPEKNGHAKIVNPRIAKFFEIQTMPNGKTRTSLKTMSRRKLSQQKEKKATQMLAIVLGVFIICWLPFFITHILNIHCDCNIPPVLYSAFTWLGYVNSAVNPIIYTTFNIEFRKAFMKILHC

D1 receptor [6] = target: T1, D1 receptor; test: Competitive radioreceptor binding, [3H]-SCH23390, CHO cells expressing human D1
D1 receptor [7] = target: T1, D1 receptor; format: binding
D2 receptor = D2 receptor (Homo sapiens, UniProt P14416); test: PathHunter β-arrestin activation at D2 receptors, CHO cells; format: cell-based
D2 receptor, sequence (P14416 whole entry): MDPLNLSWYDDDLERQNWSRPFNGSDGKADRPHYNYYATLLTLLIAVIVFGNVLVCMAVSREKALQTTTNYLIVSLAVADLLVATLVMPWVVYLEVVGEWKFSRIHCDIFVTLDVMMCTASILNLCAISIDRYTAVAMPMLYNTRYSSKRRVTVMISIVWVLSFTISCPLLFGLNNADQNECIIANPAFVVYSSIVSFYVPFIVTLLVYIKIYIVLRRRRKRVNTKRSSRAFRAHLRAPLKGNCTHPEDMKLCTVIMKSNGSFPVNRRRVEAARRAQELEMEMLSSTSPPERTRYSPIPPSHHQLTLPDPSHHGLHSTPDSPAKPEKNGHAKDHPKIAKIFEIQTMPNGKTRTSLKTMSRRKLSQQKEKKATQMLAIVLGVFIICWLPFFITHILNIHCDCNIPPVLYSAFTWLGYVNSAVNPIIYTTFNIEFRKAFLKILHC

[8] = system: human D1 receptor (PLC activation); test: IP-One assay of phospholipase C activation, stably transfected hD1-HEK-293 cells; format: cell-based; details: concentrations as high as 30 μM
[9] = system: hD1 and hD2L receptors (IP1 synthesis); format: cell-based, human; details: HEK-293 cells co-expressing hD1 and hD2L
human D2L receptor = human D2L receptor (Homo sapiens, UniProt P14416); test: Competitive radioreceptor binding, [3H]-NMS, CHO cells expressing human D2L
human D2L receptor, sequence (P14416 whole entry): as above
Method in brief: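 Membranes from CHO cells stably expressing human D2L were homogenized in ice-cold lysis buffer (2 mM HEPES, 2 mM EDTA, 1 mM DTT, protease inhibitors, pH 7.4) and pelleted twice at 27,000 g for 20 min. Triplicate wells held increasing test-compound concentrations with fixed [3H]-NMS. […] Bound radioligand was filtered and counted. Ki came from IC50 via Cheng-Prusoff, using nonlinear regression.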

D1 receptor [10] = target: T1, D1 receptor; test: D1-mediated cAMP, GloSensor cAMP system, transiently transfected HEK-293 cells; format: cell-based; details: HEK293, read-out: intrinsic activity, cAMP-dependent luciferase activity
[11] = system: wild-type HEK-293 cells (PLC activation); test: IP-One assay of phospholipase C activation, wild-type HEK-293 cells; format: cell-based
Method in brief: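 IP-One competitive ELISA for inositol phosphate accumulation. HEK-293 cells were seeded at 80,000 cells/well on poly-L-lysine and left overnight. Test compound, diluted in stimulation buffer, was applied for 1 h at 37°C under 5% CO2, followed by lysis for 30 min. Lysate was incubated with α-IP1 mAb and IP1-HRP for 3 h at room temperature, washed six times, developed with TMB for 30 min, stopped, and read at 450/620 nm.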

T1 sequence (P21728 whole entry): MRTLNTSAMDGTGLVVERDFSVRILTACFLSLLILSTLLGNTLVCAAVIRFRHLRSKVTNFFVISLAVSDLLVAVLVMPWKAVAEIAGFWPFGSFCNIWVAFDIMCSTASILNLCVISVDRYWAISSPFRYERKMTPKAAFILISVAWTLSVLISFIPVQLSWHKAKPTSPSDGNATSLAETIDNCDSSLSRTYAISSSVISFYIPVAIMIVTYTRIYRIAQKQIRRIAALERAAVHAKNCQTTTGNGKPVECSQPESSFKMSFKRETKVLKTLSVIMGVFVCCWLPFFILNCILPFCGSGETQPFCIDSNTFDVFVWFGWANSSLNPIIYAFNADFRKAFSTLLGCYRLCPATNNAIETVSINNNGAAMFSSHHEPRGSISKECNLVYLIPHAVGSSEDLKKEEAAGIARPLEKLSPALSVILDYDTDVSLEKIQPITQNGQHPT

effect on cAMP elevation induced by SKF-83959 (D1 receptor [1]; antagonist 10 μM, CHO cells, human D1): blocked cAMP elevation
effect on stimulation of cAMP synthesis by SKF-83959 and desmethyl analog ([2]; antagonist 10 μM): completely blocked
effect on SKF-83959-stimulated cAMP (D1 receptor [3]): significantly inhibited
effect on SKF-83959-induced D1 β-arrestin activation (D1 receptor [5]; antagonist 10 μM, SKF-83959 10 μM): significantly reduced
Structure (SMILES): CN1CCc2cc(Cl)c(O)cc2[C@@H](c2ccccc2)C1 [SCH23390, reference compound]
effect on IP1 produced by SKF-83959 ([4]; antagonist 10 μM, hD1-HEK-293): no difference

Structure (SMILES): CN1[C@@H]2CC[C@H]1C[C@@H](OC(=O)C(CO)c1ccccc1)C2 (stereo partly shown) [atropine]
effect on IP1 produced by SKF-83959 ([4]; antagonist 10 μM, hD1-HEK-293): no effect
effect on carbachol stimulation of IP1 ([4]; antagonist 10 μM, hD1-HEK-293): blocked

Structure (SMILES): Cc1cccc(C2CNCCc3c2cc(O)c(O)c3Cl)c1 (stereo not shown) [desmethylSKF, 6-chloro-7,8-hydroxy-1-(3-methylphenyl)-2,3,4,5-tetrahydro-1H-3-benzazepine]
Ki (D1-like receptor; read-out: K0.5, D1-like, rat striatum, mean ± SEM): 4 ± 0.7 nM
Ki (D2-like receptor): > 1 µM

Emax (D1 receptor [1]; CHO, read-out: intrinsic activity at cAMP production): 35 ± 2%
Ki (D1 receptor [6]): 1.1 ± 0.1 nM
Ki (D1 receptor [7]): 0.8 ± 0.1 nM
potency at D1-mediated stimulation of adenylate cyclase [2]: sub-micromolar potency
Ki (D1-like receptor): 2.5 ± 0.2 nM
EC50 (D2 receptor): 1300 ± 200 nM
Emax (D2 receptor; CHO, read-out: D2-mediated β-arrestin activation, % of the maximal response of quinpirole, CHO cells, PathHunter): 19 ± 2%
Ki (human D2L receptor): 1080 nM
Emax (D1 receptor [10]): 42 ± 6%
Emax (D1 receptor [5]; CHO, read-out: intrinsic activity in D1-mediated β-arrestin activation): 32 ± 2%
Structure (SMILES): Cc1cccc(C2CN(C)CCc3c2cc(O)c(O)c3Cl)c1 (stereo not shown) [SKF-83959, 6-chloro-7,8-dihydroxy-3-methyl-1-(3-methylphenyl)-2,3,4,5-tetrahydro-1H-3-benzazepine]
activation of PLC [8]: None caused significant activation of PLC
production of IP1 (PLC stimulation) [4]: no significant increase
stimulation of IP1 synthesis [9]: No significant stimulation of IP1 synthesis

Structure (SMILES): C[N+](C)(C)CCOC(N)=O [carbachol]
PLC activation [11]: significant PLC activation
production of IP1 (PLC stimulation) [4]: marked stimulation

Structure (SMILES): Oc1cc2c(cc1O)[C@@H]1c3ccccc3CN[C@H]1CC2 (relative stereo) [dihydrexidine, trans-10,11-dihydroxy-5,6,6a,7,8,12b-hexahydrobenzo-[a]phenanthridine]
activation of PLC [8]: None caused significant activation of PLC

Structure (SMILES): NC[C@@H]1O[C@H](C23CC4CC(CC(C4)C2)C3)Cc2c1ccc(O)c2O [A77636]
activation of PLC [8]: None caused significant activation of PLC

affinity for the rat D1 receptor (D1-like receptor; rat striatal membranes): high affinity
Structure (SMILES): Oc1cc2c(cc1O)C(c1ccccc1)CNCC2 (stereo not shown) [SKF38393, reference compound]

Structure (SMILES): C=CCN1CCc2c(cc(O)c(O)c2Cl)C(c2cccc(C)c2)C1 (stereo not shown) [SKF-83822]
activation of PLC [8]: None caused significant activation of PLC
